This is an account of results in BindingDB's records for doi:10.1021/np900192r (Cnrs, 2009).

One may read the Ki as the dissociation constant of the complex between target and ligand, obtained from inhibition or displacement.

For this experiment, the target named is Bcl-2-like protein 1 (Homo sapiens, UniProt Q07817). The experiment is described as follows: Binding affinity to Bcl-xL by fluorescein-labeled Bak-BH3 peptide competition binding assay. Summed up: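 Fluorescence polarization competition on Bcl-xL against a fluorescein-tagged Bak BH3-domain peptide as the reference ligand. Ki is the dissociation constant at equilibrium with the reference ligand. Unlabeled Bak(BH3) peptide and a substituted terphenyl derivative served as positive controls. Bcl-xL values are from duplicate runs.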
Bcl-2-like protein 1, sequence (Q07817 whole entry): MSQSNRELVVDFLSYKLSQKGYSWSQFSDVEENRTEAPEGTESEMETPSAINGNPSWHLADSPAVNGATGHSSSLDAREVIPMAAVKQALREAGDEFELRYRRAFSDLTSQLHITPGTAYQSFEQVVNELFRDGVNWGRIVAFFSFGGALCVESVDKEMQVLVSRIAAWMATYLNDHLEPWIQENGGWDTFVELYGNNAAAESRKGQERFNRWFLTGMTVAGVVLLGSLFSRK
Take `CC(=O)O[C@@H]1[C@@H](O)[C@@H](O)[C@H](OC[C@]2(C)[C@@H](OC(C)=O)C[C@H](O)[C@]3(C)[C@H]4CC=C5[C@H]6C[C@](C)(C(=O)O)CC[C@]6(C)CC[C@@]5(C)[C@]4(C)CC[C@@H]23)O[C@H]1C` [23-O-[alpha-L-(4'-Acetylrhamnopyranosyl]-3beta-acetylimberbic acid]: the inhibitory constant (Ki) was > 100 µM.

Take `COC(=O)[C@]1(C)CC[C@]2(C)CC[C@]3(C)C(=CC[C@@H]4[C@@]5(C)[C@@H](O)C[C@H](OC(C)=O)[C@@](C)(CO[C@@H]6O[C@@H](C)[C@H](OC(C)=O)[C@@H](O)[C@H]6O)[C@@H]5CC[C@]43C)[C@H]2C1` [23-O-[alpha-L-(4'-Acetylrhamnopyranosyl]-3beta-acetylimberbic acid 29-methyl ester]: the Ki was > 100 µM.

For `CC(=O)O[C@@H]1[C@@H](OC(C)=O)[C@@H](O)[C@H](OC[C@]2(C)[C@@H](OC(C)=O)C[C@H](O)[C@]3(C)[C@H]4CC=C5[C@H]6C[C@](C)(C(=O)O)CC[C@]6(C)CC[C@@]5(C)[C@]4(C)CC[C@@H]23)O[C@H]1C` [23-O-[alpha-L-(3',4'-Diacetylrhamnopyranosyl]-3beta-acetylimberbic acid], the inhibitory constant (Ki) is > 100 µM.
